NALP1 inh: blocks the NALP1 inflammasome reconstituted in yeast; S. cerevisiae NALP1/ASC/caspase-1 growth, X-gal OD620, 72 h; AID 2071; inhibition, % at 10 µM; 280,000 tested, 0.61% active; in the data active means inhibition mostly above about 24%, no sharp cut-off; inactive means mostly below about 32%
VIM-2 inhibitor: blocks Pseudomonas aeruginosa VIM-2 metallo-beta-lactamase. purified VIM-2, nitrocefin hydrolysis, epi-absorbance fluorescence. inhibition, % at 5.6 µM. 290,000 tested, 0.89% active;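 active means inhibition above the mean of all tested compounds plus 3 SD, cutoff set per screening run, cut at about 7.5% in these data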;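 further: red hydrolysis product quenches plate fluorescence so inhibitors raise well fluorescence; 0% = enzyme with DMSO and 100% = DMSO without enzyme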
PolyA inh: blocks polyadenylation in yeast reporter cells; S. cerevisiae SKY197-pL101 polyadenylation reporter, beta-gal luminescence; efflux-impaired pdr1/pdr3 knockout yeast; score 100 = 6 SD above DMSO; activity score, % at 12 µM; 300,000 tested, 0.02% active;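 active means lowest replicate activity score at least 50, where 100 means six control SD above control mean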;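 further: yeast exposed to compound for 9 h at 30 °C; higher score means more reporter readthrough which indicates perturbed polyadenylation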
IMP-1 inh: inhibitors of Pseudomonas aeruginosa IMP-1 metallo-beta-lactamase; inhibition, % at 5.6 µM; AID 1556; purified IMP-1, nitrocefin hydrolysis, epi-absorbance fluorescence; 290,000 tested, 0.45% active;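 active means inhibition above the mean plus 3 SD of all compounds in the same screening run, cut at about 4.5% in these data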;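 further: 0% = IMP-1 with DMSO and 100% = DMSO wells lacking enzyme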
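assay system = purified recombinant IMP-1 metallo-beta-lactamase enzyme | schedule = 15 min preincubation plus 25 min reaction at 25 °C | signal = Epi-absorbance fluorescence, 480 nm excitation, 530 nm emission | read-out basis = percent inhibition from optical density relative to buffer-blank wells | controls = IMP-1 with DMSO as 0%, enzyme-free DMSO as 100%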
Mot1-301 SUMO: SUMOylation pathway inhibition by Mot1-301 growth rescue. AID 2716. S. cerevisiae Mot1-301 growth rescue, ATP luminescence, 38.5C; percent above DMSO median, 100 means doubled. growth rescue, % at 18.8 µM. 320,000 tested, 1% active;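 active means every valid replicate shows activation above 250% relative to neutral control wells; inactive means the rest, any valid replicate at or below 250%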;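 further: OY570 slx delta 5 strain wells were the positive control but not used for scaling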
NLRP3 yeast inh: NALP3 inhibition in yeast; Yeast reconstituted NLRP3/ASC/caspase-1, beta-gal luminescence, 24 h; inhibition, % at 10 µM; 330,000 tested, 0.39% active;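 active means inhibition of 50% or more; inactive means inhibition below 50%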;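 further: plate controls were induced DMSO wells for no effect and uninduced yeast grown without galactose for full effect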
Yeast Mot1 SUMO: SUMO pathway inhibitors in yeast Mot1-301 growth; shares compounds with Mot1-301 SUMO; 2,300 tested, under 10 active; S. cerevisiae Mot1-301 galactose growth, ATP luminescence, 24 h; -100 = growth of slx-deleted rescue strain; AID 493004; growth activity, percent, % at 42 µM;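 active means Signal drops as the depositor expects, and the fitted half-maximal dose is no more than ten times the top valid tested dose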;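 further: more negative values mean stronger growth rescue toward the control strain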
NALP3 confirm: NALP3 inhibition confirmation in yeast; shares compounds with NLRP3 yeast inh; yeast expressing human NALP3, luminescence; inhibition, % at 10 µM; 1,300 tested, 81% active; in the data active means inhibition above about 48%
Casp1-ASC yeast: active in yeast caspase-1-ASC counter-screen for NALP3 inhibitors. yeast expressing Caspase-1-ASC, luminescence counter screen. AID 488784. inhibition, % at 10 µM. 1,000 tested, 66% active. shares compounds with NLRP3 yeast inh
NALP3 retest: retest-confirmed inhibitor of NALP3 in yeast | yeast expressing human NALP3, luminescence read-out | shares compounds with NLRP3 yeast inh | inhibition, % at 10 µM | 1,000 tested, 53% active | AID 488794
Starred values were filed as active, the others as inactive; ? = inconclusive; nt = no result shown; + = active, no number; ! = not active in a repeat; [ ] = remark or other dose. The list is not random: actives were taken first. Their share in the collection is about 2.9%. Unless noted, no stated cut-off is given here; in the data, active means inhibition above about 50%; inactive means the rest.

SMILES	NALP1 inh	VIM-2 inhibitor	PolyA inh	IMP-1 inh	Mot1-301 SUMO	NLRP3 yeast inh	Yeast Mot1 SUMO	others
COc1ccc(-c2c(C)nn3c(N)c(-c4ccccc4)cnc23)cc1OC	13	-1	-15	-1	0	15	nt
CCNC(=O)COC(=O)c1csc2c1CCCC2	32	1	?	-2	29	56*	nt	NALP3 confirm=24
CNC(=O)C(=O)NCCN1CCN(S(=O)(=O)c2ccc3ccccc3c2)CC1	19	1	2	1	-24	10	nt
CC(C)(C)NC(=O)NC(=O)CN1CCN(S(=O)(=O)c2ccc3c(c2)OCCO3)CC1	nt	-4	4	-4	988*	8	-1[21 µM]
CN(CC(=O)N1CCc2ccccc2C1)c1ccccc1	30	-1	-14	-2	15	55*	nt	NALP3 confirm=43;Casp1-ASC yeast=45;NALP3 retest=55*
NC(=O)COC(=O)C12CC3CC(CC(O)(C3)C1)C2	-6	-4	4	-2	1	2	nt
COc1cc(/C=C2\SC(=S)N(C(C(=O)O)c3ccccc3)C2=O)cc(OC)c1OC (stereo unspecified)	-8	1	-6	-2	-8	18	nt
CCn1c(SCC(=O)Nc2cc(C)on2)nc2c(c1=O)SCC2	7	-1	6	-3	-17	23	nt
Cc1ccc(-n2nnnc2C(Cl)(Cl)c2nnnn2-c2ccc(C)cc2)cc1	-16	-2	-107	-3	+	50	0
Cc1cc(CN(C)C(=O)C2CCC(=O)N(CCc3cccc(F)c3)C2)on1 (stereo unspecified)	-57	-2	3	-2	-26	3	nt
CC(Oc1cccc(Br)c1)C(=O)NNC(=O)CCNC(=O)c1ccccc1Cl (stereo unspecified)	nt	nt	nt	nt	3	5	nt
CCOc1ccc(N2C(=O)CSC23CCCCC3)cc1	14	-1	-20	-1	-4	-1	nt
COc1cc2c(cc1OC)CN(S(=O)(=O)c1ccccc1F)CC2	26	-1	-14	-1	-7	12	nt
CCOC(=O)CN1C(=O)N[C@@H](c2cccc(C(F)(F)F)c2)[C@@H](C(=O)OC)[C@H]1C	nt	nt	6	nt	-13	2	nt
CCCCCCOc1ccc(N2C(=O)CC(N3CCC(C(=O)OCC)CC3)C2=O)cc1 (stereo unspecified)	62	-1	-22	-3	553*	12	0
COc1cc(CNCCO)ccc1OCCc1ccccc1	5	-1	10	-2	0	19	nt
O=Cc1cn(-c2ccccc2)nc1-c1ccc2c(c1)OCCO2	-19	-1	nt	-1	14	50*	nt	NALP3 confirm=57*;Casp1-ASC yeast=52*;NALP3 retest=60*
COc1cc(-c2nc3ccccn3c2/N=C/c2cc(OC)c(O)cc2Cl)ccc1O	-11	-4	-14	-3	-1	-105	nt	NALP3 confirm=-19
COc1ccc2nc(NC(=O)c3cc(S(=O)(=O)N4CCOCC4)ccc3C)sc2c1	-13	-5	5	-5	529*	11	0
COc1cccc(S(=O)(=O)Nc2cccc(C(=O)N3CCOCC3)c2)c1	4	-2	9	-4	478*	12	0
COc1ccc(C)cc1NC(=O)CCc1ccc(S(=O)(=O)N2CCOCC2)cc1	nt	nt	nt	nt	10	1	nt
CC(C)(C)NC(=O)COc1coc(CN2CCN(C(=O)c3ccco3)CC2)cc1=O	nt	nt	16	nt	2	18	nt
CC(=O)N/C(=C\c1ccccc1)C(=O)OCC(=O)c1ccccc1	nt	nt	?	nt	679*	-5	0
N#Cc1ccc(-c2nc3ccc(Br)cc3c(=O)n2O)cc1	6	0	19	1	-22	39	nt
Cc1ccc(C)c(-n2nnnc2SCC(=O)Nc2c(C)n(C)n(-c3ccccc3)c2=O)c1	1	-4	-22	-4	377*	-14	0
SMILES	NALP1 inh	VIM-2 inhibitor	PolyA inh	IMP-1 inh	Mot1-301 SUMO	NLRP3 yeast inh	Yeast Mot1 SUMO	others
c1ccc(-c2cc3cc4c(cc3cn2)OCO4)cc1	nt	nt	nt	nt	528*	55*	0	NALP3 confirm=58*;Casp1-ASC yeast=71*;NALP3 retest=67*
COc1cccc(N2CCN(C3CCCC(C)C3)CC2)c1 (stereo unspecified)	48	-7	1	-9	676*	4	0
CC(C)N1C(=O)C(=O)N(CC(=O)N2c3ccccc3NC(=O)CC2C)C1=O (stereo unspecified)	nt	nt	nt	nt	nt	16	nt
CCCCn1c2c(c(=O)n(C)c1=O)C(c1ccc(OC)cc1)N1CCCCCC1=N2 (stereo unspecified)	-14	-1	-6	-3	+	-8	0
FC(F)(F)c1nc2ccccc2n2c(-c3ccc(Cl)cc3Cl)nnc12	-5	-3	3	-2	+	26	0
COCCNC(=O)c1cc(-c2ccccc2)nn1CC1CC(c2cccnc2)=NO1 (stereo unspecified)	nt	nt	12	nt	-7	12	nt
Cc1ccc(C(=O)N[C@H](C(=O)Nc2ccc(N3CCOCC3)cc2)C(C)C)cc1	nt	nt	nt	nt	nt	11	nt
Cc1ccc(-c2csc(NC(=O)/C=C/c3ccco3)c2C(=O)O)cc1	9	0	1	0	17	83*	nt	NALP3 confirm=90*;Casp1-ASC yeast=90*;NALP3 retest=84*
O=C(Cc1cccs1)N1CCCC(c2nc3c(nnn3Cc3ccc(F)cc3)c(=O)[nH]2)C1 (stereo unspecified)	25	-4	5	-3	533*	6	0
O=C(Nc1nc2c(s1)CCCC2)c1cccs1	16	-2	nt	-2	-34	50*	nt	NALP3 confirm=55*;Casp1-ASC yeast=88*;NALP3 retest=72*
CCC(C)(C)NC(=O)C(c1ccncc1)N(C(=O)c1sc(C)nc1C)c1ccc(F)cc1 (stereo unspecified)	-2	-1	2	-2	-14	12	nt
NC(=O)N/N=C/c1c(O)ccc2oc3c(c12)CCCC3	nt	3	9	0	51	10	nt
CC(=O)Nc1oc(-c2cccc3ccccc23)nc1C#N	nt	nt	nt	nt	7	21	nt
O=C(c1ccccc1F)N1CCN=C1SCc1cccnc1	32	1	7	-1	569*	-5	1
Cc1sc(NC(=O)c2cccs2)nc1-c1ccccc1	-27	-3	-19	0	5	68*	nt	NALP3 confirm=67*;Casp1-ASC yeast=55*;NALP3 retest=46

Screens as filed in PubChem BioAssay.
